Reference: PMC3928098 (Leukemia, 2013)

Experiments:
[1] = test system: cyclin H-CDK7 (K7/H); test: in vitro cell-free kinase assay, cyclin H-CDK7; format: biochemical; settings: in vitro kinase assays, compared with CDK 1, 2, 3, 4, 5 and 9
[2] = test system: cyclin D3-CDK6 (K6/D3); test: in vitro cell-free kinase assay, cyclin D3-CDK6; format: biochemical; settings: in vitro kinase assays, compared with CDK 1, 2, 3, 4, 5 and 9
[3] = test system: MM cell lines (MM.1S, MM.1R, H929, U266, OPM1, RPMI); test: MTT cell viability assay in MM cell lines; format: cell-based; settings: Homo sapiens
Summary of the method: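 MM lines were grown in RPMI-1640 with 10% FBS, 2 mM L-glutamine and pen/strep, then treated with test compound (0–100 nM) for 24 and 48 h. MTT was added for 4 h at 37°C and dissolved in acidified isopropanol. Absorbance was read at 570 nm, corrected at 630 nm, with triplicate cultures.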

[4] = test system: primary tumor cells from MM patients (CD138+); test: MTT viability of primary tumor cells from MM patients; format: cell-based, human; settings: 0-100nM, MTT at 48h
Summary of the method: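 Bone marrow mononuclear cells from MM patient aspirates were separated on Ficoll-Hipaque, and plasma cells were purified by anti-CD138 magnetic bead positive selection. Cells were cultured with test compound (0–100 nM) and viability was read by MTT at 48 h (570/630 nm). Values are means ±SD of triplicate cultures.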

[5] = test system: healthy donor PBMCs; test: cytotoxicity in healthy donor PBMCs; format: cell-based, human; settings: compared with tumor cells from MM patients, 50nM
Summary of the method: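 PBMCs were obtained from healthy volunteer blood by Ficoll-Hipaque gradient separation before exposure to test compound.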

[6] = test system: MM.1S cells; test: annexin V-PI apoptosis detection; format: cell-based, human; settings: 50nM, 12 hours
Summary of the method: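 MM.1S cells (1 × 10⁶) were exposed to 50 nM test compound or medium for 12–24 h. Cells were stained with annexin V-FITC and PI for 15 min, and annexin V+/PI+ apoptotic cells were counted by flow cytometry.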

[7] = test system: MM.1S cells; test: cell cycle analysis by PI flow cytometry; format: cell-based, human; settings: 50nM, 12h
Summary of the method: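 MM.1S cells (1 × 10⁶) were cultured in medium or with 50 nM test compound for 12 and 24 h, then washed in ice-cold PBS. They were fixed in 100% ethanol for 1 h at 4°C, treated with RNase for 30 min at 37°C, and stained with propidium iodide. Cell cycle profiles were acquired by flow cytometry and modelled for phase distribution.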

[8] = test system: MM.1S cells xenograft; test: MM xenograft murine model, anti-MM activity; format: in vivo, CB-17 SCID mice; settings: for maximum TGI (%): day 14 following end of treatment
Summary of the method: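 SCID mice were irradiated, then inoculated s.c. in the upper back 24 h later with MM.1S cells (2.5 × 10⁶ in methods; 3 × 10⁶ in 100 uL RPMI in legend). At ~100 mg tumour, mice were randomised to test compound in D5W pH5.2 or D5W vehicle, IV tail vein daily ×5 (n=8, 9, 10). Calipers every other day; volume = ½·L·W². TGI = 100 − T/C%; log10 cell kill from growth delay and doubling time; survival timed from first treatment day.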

[9] = MM xenograft murine model, body weight and toxicity; format: in vivo, CB-17 SCID mice
Summary of the method: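 MM.1S s.c. xenografts in irradiated SCID mice; test compound at 30 or 40 mg/kg, or D5W pH5.2 vehicle, given IV by tail vein daily for 5 days once tumours reached ~100 mg. Body weight and tumour size were recorded every alternate day. Mice were euthanised by CO2 if tumour exceeded 2 cm or ulcerated.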

[10] = test system: MM.1S cells; test: RNA synthesis assay, [5'-3H]uridine incorporation, MM.1S; format: cell-based, human
[11] = test system: MM.1S cells; test: DNA synthesis assay, [3H-TdR] uptake; format: cell-based, human; settings: BMSCs-stimulated MM.1S cells
Summary of the method: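 MM.1S cells (2–3 × 10³/well) were plated alone or with patient-derived BMSCs and exposed to varying test compound concentrations for 8 and 24 h at 37°C. [³H-TdR] ([…]) was pulsed in the last 8 h. Cells were harvested and counted by scintillation. Values are means ±SD of triplicate cultures.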

[12] = test system: U266, OPM1, and RPMI MM cell lines; test: RNA synthesis assay in p53-mutated MM cell lines; format: cell-based, human; settings: 0-100nM, 24h
Summary of the method: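 p53-mutant U266, OPM1 and RPMI cells (2–3 × 10³/well) were treated at 37°C with test compound (0–100 nM) for 2 and 24 h. [5′-³H]uridine was then added, and cells were harvested and counted by scintillation. Values are means ±SD of triplicate cultures.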

[13] = test system: MM.1S cells; test: NAD+/NADH quantification assay; format: cell-based, human; settings: 50nM
Summary of the method: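 MM.1S cells were cultured with 50 nM test compound and 5 × 10⁵ cells were extracted. For total NAD, extract was incubated with NAD Cycling Mix for 5 min at RT to convert NAD+ to NADH. For NADH, extract was heated at 60°C for 30 min to decompose NAD+. Developer was added for 40 min in the dark and read at 450 nm, in duplicate. Ratio = (NADt − NADH)/NADH.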

[14] = test system: p53 knockdown MM.1S cells; test: MTT viability of p53 shRNA knockdown MM.1S; format: cell-based, human; settings: p53 shRNA-transduced MM.1S versus control, MTT 48h
Summary of the method: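 MM.1S cells were transduced with lentiviral shTP53 or empty-vector particles in medium with polybrene (8 μg/ml), and medium was refreshed at 24 h. Infection was checked at 72 h by puromycin (2 μg/ml) sensitivity against parental cells, using MTT. Transduced cells were then exposed to test compound and viability was read by MTT, in triplicate cultures.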

[15] = test system: p-RNAPII S2/S5 in MM cell lines; test: western blot of phosphorylated RNAPII S2/S5; format: cell-based, human; settings: 0-8h, 25-100nM, all tested MM cell lines, immunoblot
Summary of the method: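 MM cell lines were exposed to test compound (0–100 nM) for 1, 4 and 8 h. Whole-cell lysates were run on SDS-PAGE and transferred to nitrocellulose. Blots were probed with phosphospecific antibodies to RNAPII S2/S5 and re-probed for actin, tubulin or GAPDH as loading controls.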

[16] = test system: p53 DNA binding activity in MM.1S cells; test: sequence specific p53 DNA binding assay; format: cell-based, human; settings: 50nM, 4h
Summary of the method: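 MM.1S cells were cultured with medium or 50 nM test compound for 1, 4 and 8 h, and nuclear proteins were then isolated. Extracts were incubated overnight in wells coated with dsDNA carrying the p53 response element. Bound p53 was detected with an anti-p53 primary antibody and an HRP-linked secondary, read colorimetrically at 450 nm, in triplicate.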

[17] = test system: miR-21-3p, miR-19a-5p, miR-92a-1-5p in U266 and OPM1 cells; test: TaqMan specific miRNA assays; format: cell-based, human; settings: 50nM for 8h
Summary of the method: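 U266, OPM1 and RPMI cells were cultured for 8 h in medium alone or with 50 nM test compound. Total RNA was isolated with a mirVana kit. miR-21-3p, miR-19a-5p and miR-92a-1-5p were quantified with target-specific TaqMan MicroRNA Assays following the manufacturer's protocol.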

[18] = test system: cyclin T1-CDK9 (K9/T1); settings: read-out: IC50 K9/T1; in vitro cell-free kinase assay; cited from earlier work
[19] = test system: cyclin B1-CDK1 (K1/B1); settings: read-out: IC50 K1/B1; in vitro cell-free kinase assay; cited from earlier work
[20] = test system: cyclin E-CDK2 (K2/E); settings: read-out: IC50 K2/E; in vitro cell-free kinase assay; cited from earlier work
[21] = test system: cyclin D1-CDK4 (K4/D1); settings: read-out: IC50 K4/D1; in vitro cell-free kinase assay; cited from earlier work
[22] = test system: cyclin E-CDK3 (K3/E); settings: read-out: IC50 K3/E; in vitro cell-free kinase assay; cited from earlier work
[23] = test system: p35-CDK5 (K5/p35); settings: read-out: IC50 K5/p35; in vitro cell-free kinase assay; cited from earlier work
[24] = test system: cyclin H-CDK7 (K7/H); settings: read-out: IC50 K7/H; in vitro cell-free kinase assay; cited from earlier work
[25] = test system: cyclin D3-CDK6 (K6/D3); settings: read-out: IC50 K6/D3; in vitro cell-free kinase assay; cited from earlier work
[26] = test system: Fms; settings: read-out: IC50 Fms; in vitro cell-free kinase assay; cited from earlier work
[27] = test system: GSK-3β; settings: read-out: IC50 GSK-3β; in vitro cell-free kinase assay; cited from earlier work
[28] = test system: TAK1; settings: read-out: IC50 TAK1; in vitro cell-free kinase assay; cited from earlier work
[29] = test system: C-src; settings: read-out: IC50 C-src; in vitro cell-free kinase assay; cited from earlier work
[30] = test system: AMPK; settings: read-out: IC50 AMPK; in vitro cell-free kinase assay; cited from earlier work
[31] = test system: Jak2; settings: read-out: IC50 Jak2; in vitro cell-free kinase assay; cited from earlier work
[32] = test system: MEK1; settings: read-out: IC50 MEK1; in vitro cell-free kinase assay; cited from earlier work

COCCN1CCN(Cc2ccc(-c3n[nH]c4c3C(=O)c3c(NC(=O)NN5CCOCC5)cccc3-4)cc2)CC1.Cl.Cl [RGB-286638, 1-(3-{4-[4-(2-Methoxyethyl)-piperazin-1-ylmethyl]-phenyl}-4-oxo-1,4-dihydroindeno[1,2-c]pyrazol-5-yl)-3-morpholin-4-yl-urea dihydrochloride]
fold less active against CDK 7 [1]: 44 fold | fold less active against CDK 6 [2]: 55 fold | EC50 ([3]; 48 h, read-out: EC50, viability by MTT assay): 20 to 70 nM | IC50 ([3]; read-out: IC50, MM cell proliferation): 50 to 100 nM | cytotoxicity in primary tumor cells from MM patients [4]: comparable cytotoxicity to MM cell lines | cytotoxicity in healthy donor PBMCs [5]: less cytotoxicity | apoptotic MM cells, Annexin/PI staining [6]: 25% | effect on cell cycle [7]: G1 and G2/M cell cycle arrest | maximum TGI (%) ([8]; 30 mg/kg IV daily for 5 days): 85.06% | maximum TGI (%) ([8]; 40 mg/kg IV daily for 5 days): 86.34% | log10 cell kill (LCK Td: 4.5 days) ([8]; both treated groups (30 mg/kg and 40 mg/kg IV, 5 days)): 1.6 | survival, first death ([8]; both treated groups (30 and 40 mg/kg), controls day 24): 43 days | maximum percentage of body weight (BW) loss ([9]; 30mg/kg dosage schedule, day 5): 8.4% | maximum percentage of body weight (BW) loss ([9]; 40 mg/kg dosing, day 15): 9.9% | toxic deaths ([9]; 30 and 40 mg/kg IV daily for 5 days): No toxic deaths | reduction of total level of transcripts ([10]; BMSCs-stimulated MM.1S cells, 8h): ~ 50% | effect on transcription ([10]; BMSCs-stimulated MM.1S cells, 24h): blocked transcription | reduction of RNA synthesis ([10]; MM.1S, 50nM or 100nM, two hours): 50% | reduction in DNA synthesis ([11]; 8h): 60% | effect on MM.1S proliferation ([11]; 24h): complete block | effect on RNA synthesis [12]: significant inhibition | NADH depletion [13]: 50% | NADt depletion [13]: 30% | cells rescued from RGB-286638-induced cell death by p53 knockdown [14]: 14% | effect on p-RNAPII S2/S5 [15]: rapid downregulation | p53 sequence specific DNA binding [16]: increased p53 DNA binding | miR-21-3p, miR-19a-5p, and miR-92a-1-5p levels [17]: significantly reduced | IC50 [18]: 1 nM | IC50 [19]: 2 nM | IC50 [20]: 3 nM | IC50 [21]: 4 nM | IC50 [22]: 5 nM | IC50 [23]: 5 nM | IC50 [24]: 44 nM | IC50 [25]: 55 nM | IC50 [26]: 1 nM | IC50 [27]: 3 nM | IC50 [28]: 5 nM | IC50 [29]: 25 nM | IC50 [30]: 41 nM | IC50 [31]: 50 nM | IC50 [32]: 54 nM

OC[C@H]1OC(n2cnc3cc(Cl)c(Cl)cc32)[C@H](O)[C@@H]1O (stereo partly drawn) [DRB, 5,6-Dichloro-1—D-ribofuranosylbenzimidazole, reference compound]
effect on RNA synthesis ([10]; MM.1S, 2h, Suppl. Fig. S3): significantly inhibited RNA synthesis
